In ChEMBL document CHEMBL1158112, “A nitrogen-containing 3-alkyl-1,4-benzoquinone and a gomphilactone derivative from Embelia ribes” (J Nat Prod, 2006):
pIC50: −log10 of the molar value. Calls of active or inactive are those of the source. No cut-off for these calls is given here.

Tests used:
[1] = tested on: A2780; test: Cytotoxicity against human A2780 cells after 96 hrs by MTT assay; assay type: functional, cell-based; conditions: A2780, 96 h
Outline: (§1)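 Cells grown in RPMI1640 with 10% FBS, 100 units/mL penicillin and 100 µg/mL streptomycin, at 37 °C in humidified 5% CO2. Seeded at 1200 cells/well; compounds added after 24 h at five concentrations (final DMSO 0.1%), triplicate wells.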

[2] = tested on: BGC-823; test: Cytotoxicity against human BGC-823 cells after 96 hrs by MTT assay; assay type: functional, cell-based; conditions: BGC-823, 96 h; outline: as §1
[3] = tested on: HCT-8; test: Cytotoxicity against human HCT8 cells after 96 hrs by MTT assay; assay type: functional, cell-based; conditions: HCT-8, 96 h; outline: as §1
[4] = tested on: Bel-7402; test: Cytotoxicity against human Bel-7402 cells after 96 hrs by MTT assay; assay type: functional, cell-based; conditions: Bel-7402, 96 h; outline: as §1
[5] = target: T1, Tyrosine-protein phosphatase non-receptor type 1 (Homo sapiens) (UniProt P18031); test: Inhibition of PTP1B at 50 uM
T1 sequence (whole entry): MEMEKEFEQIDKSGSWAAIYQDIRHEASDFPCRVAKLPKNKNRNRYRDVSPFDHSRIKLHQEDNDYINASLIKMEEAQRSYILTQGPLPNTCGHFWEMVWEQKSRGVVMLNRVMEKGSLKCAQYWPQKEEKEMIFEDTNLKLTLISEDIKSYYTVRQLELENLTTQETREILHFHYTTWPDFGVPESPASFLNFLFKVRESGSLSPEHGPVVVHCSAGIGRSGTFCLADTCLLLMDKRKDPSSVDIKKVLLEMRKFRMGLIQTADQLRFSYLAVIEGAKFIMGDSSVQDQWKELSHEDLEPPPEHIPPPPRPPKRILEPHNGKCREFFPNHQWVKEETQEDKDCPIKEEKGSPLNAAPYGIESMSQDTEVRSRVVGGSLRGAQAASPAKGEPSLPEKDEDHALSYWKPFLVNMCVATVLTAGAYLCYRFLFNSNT

[6] = target: Prothrombin (Homo sapiens) (UniProt P00734); test: Inhibition of thrombin at 50 uM
[7] = tested on: A549; test: Cytotoxicity against human A549 cells after 96 hrs by MTT assay; assay type: functional, cell-based; conditions: A549, 96 h; outline: as §1

SMILES | pIC50 [1] | pIC50 [2] | pIC50 [3] | pIC50 [4] | Activity [5] | Activity [6] | pIC50 [7] | IC50 [1] | IC50 [2] | IC50 [3] | IC50 [4] | IC50 [7]
CCCCCCCCCCCCCC1=C(O)C(=O)C=C(O)C1=O [Rapanone] | 5.74 | 5.72 | 5.82 | 5.84 | inactive | inactive | 5.80 | – | – | – | – | –
CC[C@H](CC[C@@H](C)[C@H]1CC[C@H]2[C@@H]3CC=C4C[C@@H](O[C@@H]5O[C@H](CO)[C@@H](O)[C@H](O)[C@H]5O)CC[C@]4(C)[C@H]3CC[C@]12C)C(C)C [SITOGLUSIDE] | – | – | – | – | inactive | inactive | – | > 10 µg/mL | > 10 µg/mL | > 10 µg/mL | > 10 µg/mL | > 10 µg/mL
CCCCCCCCCCCCCCCc1cc(O)cc(O)c1 [CARDOL] | 5.88 | 5.76 | 5.83 | 5.71 | inactive | inactive | 5.84 | – | – | – | – | –
CCCCCc1cc(O)cc(OC)c1 | – | – | – | – | inactive | inactive | – | > 10 µg/mL | > 10 µg/mL | > 10 µg/mL | > 10 µg/mL | > 10 µg/mL
CCCCC/C=C\C/C=C\CCCCCCCc1cc(O)cc(O)c1 | 5.80 | 5.75 | 5.81 | 5.72 | inactive | inactive | 5.85 | – | – | – | – | –
Oc1cc(O)c2c(c1)O[C@H](c1ccc(O)c(O)c1)[C@@H](O)C2 [CIANIDANOL] | – | – | – | – | inactive | inactive | – | > 10 µg/mL | > 10 µg/mL | > 10 µg/mL | > 10 µg/mL | > 10 µg/mL
CC[C@@]1(O)C(=O)OCc2c1cc1n(c2=O)Cc2cc3c(CN(C)C)c(O)ccc3nc2-1 [TOPOTECAN] | 5.92 | 5.42 | 5.92 | 5.85 | – | – | 5.46 | – | – | – | – | –
CCCCCCCC/C=C\CCCCCCCc1cc(O)cc(O)c1 | 5.97 | 5.84 | 6.11 | 5.97 | inactive | inactive | 6.34 | – | – | – | – | –
COc1cc([C@H]2c3c(cc(OC)c(O)c3OC)C[C@@H](CO)[C@@H]2CO[C@@H]2O[C@H](CO)[C@@H](O)[C@H](O)[C@H]2O)cc(OC)c1O | – | – | – | – | inactive | inactive | – | > 10 µg/mL | > 10 µg/mL | > 10 µg/mL | > 10 µg/mL | > 10 µg/mL
CCCCCCCCCCCCCC1=C(O)/C(=C2\C(=O)Oc3c2cc(O)c(O)c3CCCCCCCCCCCCC)OC1=O | – | – | – | – | inactive | inactive | – | > 10 µg/mL | > 10 µg/mL | > 10 µg/mL | > 10 µg/mL | > 10 µg/mL
CCCCCCCCCCCCCC1=C(O)C(=O)C=C(NCCCC(=O)O)C1=O | – | – | – | – | inactive | inactive | – | > 10 µg/mL | > 10 µg/mL | > 10 µg/mL | > 10 µg/mL | > 10 µg/mL
COc1cc(O[C@@H]2O[C@H](CO)[C@@H](O)[C@H](O)[C@H]2O)cc(OC)c1O [KOABURASIDE] | – | – | – | – | inactive | inactive | – | > 10 µg/mL | > 10 µg/mL | > 10 µg/mL | > 10 µg/mL | > 10 µg/mL
CC[C@H](CC[C@@H](C)[C@H]1CC[C@H]2[C@@H]3CC=C4C[C@@H](O)CC[C@]4(C)[C@H]3CC[C@]12C)C(C)C [BETA-SITOSTEROL] | – | – | – | – | inactive | inactive | – | > 10 µg/mL | > 10 µg/mL | > 10 µg/mL | > 10 µg/mL | > 10 µg/mL
COc1cc(O)cc(OC)c1O[C@@H]1O[C@H](CO)[C@@H](O)[C@H](O)[C@H]1O [LEONURISIDE] | – | – | – | – | inactive | inactive | – | > 10 µg/mL | > 10 µg/mL | > 10 µg/mL | > 10 µg/mL | > 10 µg/mL
